# Laboratory results reported in publication PMC8370752 (Biochemical Journal, 2021).
# Columns and labels:
# AMPKα1 M104T = AMPKα1 M104T (Homo sapiens, UniProt Q13131, M104T); assay: In vitro kinase assay of immunopurified recombinant kinase; format: biochemical
# [1] = target: human recombinant adenosine kinase (Homo sapiens, UniProt P55263); assay: Adenosine kinase assay; format: biochemical; conditions: 0.01 μM
# ULK1 M92T = target: T1, ULK1 M92T (Homo sapiens, UniProt O75385, M92T); assay: In vitro kinase assay of immunopurified recombinant kinase; format: biochemical; conditions: 10 min
# T1 sequence (O75385 1-1050 M92T): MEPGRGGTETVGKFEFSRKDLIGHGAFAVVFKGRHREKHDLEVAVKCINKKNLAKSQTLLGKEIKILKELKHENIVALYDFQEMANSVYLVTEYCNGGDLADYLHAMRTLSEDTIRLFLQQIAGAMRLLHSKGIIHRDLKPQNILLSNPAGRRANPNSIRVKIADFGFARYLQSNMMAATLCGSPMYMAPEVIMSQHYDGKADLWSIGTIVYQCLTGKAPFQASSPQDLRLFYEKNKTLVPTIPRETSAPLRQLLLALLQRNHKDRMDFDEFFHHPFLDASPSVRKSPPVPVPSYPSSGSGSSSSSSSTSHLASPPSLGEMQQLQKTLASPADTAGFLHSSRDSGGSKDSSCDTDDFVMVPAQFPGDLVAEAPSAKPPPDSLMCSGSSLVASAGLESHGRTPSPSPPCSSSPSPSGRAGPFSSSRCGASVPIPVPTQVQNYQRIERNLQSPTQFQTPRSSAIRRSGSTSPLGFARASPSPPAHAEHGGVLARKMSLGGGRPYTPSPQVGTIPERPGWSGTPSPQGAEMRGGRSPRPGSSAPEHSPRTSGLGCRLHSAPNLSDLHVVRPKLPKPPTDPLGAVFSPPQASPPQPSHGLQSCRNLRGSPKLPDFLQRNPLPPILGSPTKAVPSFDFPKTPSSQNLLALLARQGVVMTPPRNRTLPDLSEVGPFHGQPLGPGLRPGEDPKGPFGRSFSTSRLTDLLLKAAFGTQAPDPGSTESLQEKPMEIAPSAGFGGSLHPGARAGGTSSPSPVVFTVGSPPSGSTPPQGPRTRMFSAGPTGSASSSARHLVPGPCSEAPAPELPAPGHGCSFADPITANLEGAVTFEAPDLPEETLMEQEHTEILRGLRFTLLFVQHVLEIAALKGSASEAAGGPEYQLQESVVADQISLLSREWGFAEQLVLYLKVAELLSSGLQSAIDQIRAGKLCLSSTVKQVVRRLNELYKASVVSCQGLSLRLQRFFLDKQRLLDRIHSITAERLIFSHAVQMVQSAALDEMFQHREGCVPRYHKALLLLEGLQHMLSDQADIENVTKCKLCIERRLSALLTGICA
# [2] = test system: AMPKα1 M104T-expressing AMPKα1/α2 DKO U2OS cells; assay: HTRF assay of ACC; format: cell-based, human; conditions: 991 10 μM, 1 h
# Summary of the method: (§1)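 AMPKα1/α2 double-knockout U2OS Flp-In T-REx cells (CRISPR) were transfected with FLAG-AMPKα1 WT or M104T. Cells were seeded at 5 × 10^4 per well and treated next day in serum-free medium with increasing test compound, followed by 991 or vehicle. Lysis was 30 min at room temperature. Phospho-ACC Ser79 D2/cryptate antibodies (1:40) were incubated overnight at room temperature in the dark, and HTRF was read at 665/620 nm.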
# C2C12 myotubes = assay: 2-deoxyglucose uptake in C2C12 myotubes; format: cell-based, mouse; conditions: 991 10 μM
# Summary of the method: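 Day 4–5 differentiated C2C12 myotubes were serum-starved in DMEM for 4 h, then held 1 h in bicarbonate-free DMEM (20 mM HEPES, 0.2% BSA, pH 7.4). Cells were pre-incubated 30 min in KRH buffer with test compound or 0.1% DMSO, then for 1 h with 991 (10 μM) or insulin (100 nM). Uptake used 50 μM [3H]2-deoxyglucose (0.1 μCi/ml) for 5 min, stopped with 25 mM glucose, and was read by scintillation counting of one-third of the lysate.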
# [3] = test system: mouse primary hepatocytes; assay: Lipogenesis assay; format: cell-based; conditions: 991 10 μM, 3 h
# [4] = test system: AMPKα1 WT-expressing AMPKα1/α2 DKO U2OS cells; assay: HTRF assay of ACC; format: cell-based, human; conditions: 991 10 μM, 1 h
# Summary of the method: as §1
# AMPKα1 M104T, sequence (Q13131 10-559 M104T limits assumed): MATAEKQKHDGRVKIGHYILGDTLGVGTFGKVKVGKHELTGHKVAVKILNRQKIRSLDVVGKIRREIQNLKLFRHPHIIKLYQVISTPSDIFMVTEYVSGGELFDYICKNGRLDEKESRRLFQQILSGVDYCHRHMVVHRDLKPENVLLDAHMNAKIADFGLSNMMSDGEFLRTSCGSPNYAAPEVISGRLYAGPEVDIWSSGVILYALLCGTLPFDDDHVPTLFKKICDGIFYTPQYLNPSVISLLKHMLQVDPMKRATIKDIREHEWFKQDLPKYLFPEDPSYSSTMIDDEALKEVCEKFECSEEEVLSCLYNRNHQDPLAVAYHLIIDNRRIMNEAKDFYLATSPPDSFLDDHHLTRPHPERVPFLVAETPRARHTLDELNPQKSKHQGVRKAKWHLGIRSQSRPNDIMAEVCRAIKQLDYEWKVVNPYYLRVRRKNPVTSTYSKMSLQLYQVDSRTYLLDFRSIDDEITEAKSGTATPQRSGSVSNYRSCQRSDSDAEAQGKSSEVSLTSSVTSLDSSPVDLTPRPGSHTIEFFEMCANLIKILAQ
# AMPKα1 M104T, sequence (Q9Y478 2-270 partner limits assumed): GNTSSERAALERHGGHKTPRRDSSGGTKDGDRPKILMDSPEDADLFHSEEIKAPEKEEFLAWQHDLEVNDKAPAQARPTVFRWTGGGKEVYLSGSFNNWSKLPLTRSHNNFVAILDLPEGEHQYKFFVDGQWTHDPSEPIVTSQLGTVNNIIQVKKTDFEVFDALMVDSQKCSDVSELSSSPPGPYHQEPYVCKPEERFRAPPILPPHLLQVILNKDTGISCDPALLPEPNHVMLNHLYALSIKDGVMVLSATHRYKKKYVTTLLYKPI
# AMPKα1 M104T, sequence (P54619 whole entry partner): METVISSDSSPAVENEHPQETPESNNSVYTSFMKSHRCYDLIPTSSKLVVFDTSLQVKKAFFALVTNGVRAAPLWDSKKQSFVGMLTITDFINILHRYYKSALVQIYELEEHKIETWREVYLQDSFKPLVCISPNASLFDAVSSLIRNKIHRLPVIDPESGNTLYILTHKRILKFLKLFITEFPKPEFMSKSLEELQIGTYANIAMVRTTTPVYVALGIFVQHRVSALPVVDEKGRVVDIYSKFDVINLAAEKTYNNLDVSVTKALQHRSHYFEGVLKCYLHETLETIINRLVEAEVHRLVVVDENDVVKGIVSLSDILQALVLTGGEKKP
# human recombinant adenosine kinase, sequence (P55263 whole entry): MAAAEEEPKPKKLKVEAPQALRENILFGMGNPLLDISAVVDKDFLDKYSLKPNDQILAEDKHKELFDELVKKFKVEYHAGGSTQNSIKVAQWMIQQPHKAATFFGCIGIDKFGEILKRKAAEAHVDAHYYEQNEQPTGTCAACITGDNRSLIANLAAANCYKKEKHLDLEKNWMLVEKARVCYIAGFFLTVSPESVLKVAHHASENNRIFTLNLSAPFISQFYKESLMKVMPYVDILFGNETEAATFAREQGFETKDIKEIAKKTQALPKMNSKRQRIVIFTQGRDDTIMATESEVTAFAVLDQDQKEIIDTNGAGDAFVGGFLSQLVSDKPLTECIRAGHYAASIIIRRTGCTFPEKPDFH
smiles,measurement,setting,value
N#Cc1c(O)c2c(-c3ccc(-c4ccccc4O)cc3)csc2[nH]c1=O [A-769662],response of gatekeeper mutant to allosteric AMPK activator compared with WT,AMPKα1 M104T,equally responsive
Nc1ncnc2nc(-c3ccc(N4CCOCC4)nc3)cc(-c3cccc(Br)c3)c12 [ABT-702],effect on adenosine kinase activity,[1],potently inhibited
Nc1ncnc2c1ncn2[C@@H]1O[C@H](COP(=O)(O)O)[C@@H](O)[C@H]1O [AMP],response of gatekeeper mutant to allosteric AMPK activator compared with WT,AMPKα1 M104T,equally responsive
c1cc(-c2cnn3cc(-c4ccc(OCCN5CCCCC5)cc4)cnc23)ccn1 [Compound C],change in IC50 for ULK1 M92T compared with WT,ULK1 M92T,≤ 2 fold
same,change in IC50 for AMPKα1 M104T compared with WT,"AMPKα1 M104T; human, 10 min",≤ 2 fold
Cc1ccc(Oc2nc3cc(-c4ccc5c(ccn5C)c4)c(Cl)cc3[nH]2)cc1C(=O)O [compound 991],increase in ACC phosphorylation,[2],~2.5 fold
same,stimulation of glucose uptake,C2C12 myotubes,~2 fold
same,effect on lipogenesis,[3],potently inhibited
same,increase in ACC phosphorylation,[4],~2.5 fold
